# This is a sample that favours compounds with a hit; in the whole collection about 3.5% have one here.
# RGS4 inh = human RGS4 inhibition; P49798; HEK293 M3R/RGS4 inducible, Fluo-4 calcium flux; active compounds read high; triggered by carbachol at its EC20; B-score at 10 µM; 310,000 compounds, 0.45% hits; AID 463165;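 active = B-score, a plate-corrected calcium signal, over three deviations above library mean, with baseline fluorescence within five deviations of library mean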;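 also: RGS4 expression induced by doxycycline in cells with stable M3 receptor; B-score is computed from the integrated fluorescence ratio over baseline after carbachol; higher B-score means a larger calcium signal and so more RGS4 inhibition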
# Target sequence (P49798 whole entry, looked up): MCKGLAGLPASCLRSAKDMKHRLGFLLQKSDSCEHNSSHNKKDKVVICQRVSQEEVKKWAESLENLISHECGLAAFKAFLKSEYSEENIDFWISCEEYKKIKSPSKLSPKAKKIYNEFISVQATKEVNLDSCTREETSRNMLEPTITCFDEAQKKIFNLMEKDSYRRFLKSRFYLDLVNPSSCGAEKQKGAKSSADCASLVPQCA
# RGS4 pot = potentiators or activators of RGS4 | AID 463111 | B-score at 10 µM | 310,000 compounds, 0.92% hits | HEK293 M3R/inducible RGS4, carbachol calcium flux Fluo4; active compounds read low;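 active = B-score of the integrated calcium signal more than 4 SD below the library mean, with starting fluorescence not abnormally high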;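 also: negative B-score means reduced calcium response which marks RGS4 activation or potentiation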
#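 System: HEK293 FlpIn-TREx cells, stable M3R, doxycycline-inducible RGS4. Timing: overnight RGS4 induction, 30 min dye load 37 °C, 20 min compound RT. Also added: carbachol, ECmax concentration. Measured by: Fluo4 fluorescence kinetic imaging of calcium. Evaluation: integrated calcium ratio converted to B score.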
# MrgX1 allo act = human MrgX1 positive allosteric modulation, primary screen. B-score at 10 µM. MrgX1-HEK293, Fluo-4 calcium flux, FDSS; active compounds read high. Q96LB2. AID 588675. 310,000 compounds, 0.63% hits;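 active = plate-corrected calcium response at least 3 library SD above typical, normal starting fluorescence, not activating the receptor alone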;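 also: compound read alongside a low EC10 to EC30 dose of BAM8-22 agonist; peak minus trough fluorescence over baseline measured at the second addition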
# Target sequence (Q96LB2 whole entry, looked up): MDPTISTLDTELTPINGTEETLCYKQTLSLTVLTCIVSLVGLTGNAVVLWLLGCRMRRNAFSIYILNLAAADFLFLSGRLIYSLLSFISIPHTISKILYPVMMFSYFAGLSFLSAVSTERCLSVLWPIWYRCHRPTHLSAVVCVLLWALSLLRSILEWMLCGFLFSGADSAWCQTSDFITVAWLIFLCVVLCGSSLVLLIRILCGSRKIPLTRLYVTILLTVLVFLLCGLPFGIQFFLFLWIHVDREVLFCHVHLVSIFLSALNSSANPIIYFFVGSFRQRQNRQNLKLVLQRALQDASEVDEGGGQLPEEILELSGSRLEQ
# MrgX1 agonist = human MrgX1 receptor agonism, primary screen; 310,000 compounds, 0.44% hits; Q96LB2; B-score at 10 µM; MrgX1-HEK293 cells, Fluo-4 calcium fluorescence, agonist mode; active compounds read high;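 active = calcium response B-score plate-corrected fluorescence ratio at least 3 library SD, with starting fluorescence B-score inside 5 SD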
#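 System – MrgX1-expressing HEK293 cells · Incubation – cells plated overnight, dye loaded 0.5 h 37 °C, 0.5 h room temperature · Technique – kinetic Fluo-4 NW fluorescence of intracellular calcium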
# MrgX1 antagonist = human MrgX1 receptor antagonism, primary screen. MRGX1-HEK293 calcium flux, Fluo-4, BAM8-22 antagonism; active compounds read low. B-score at 10 µM. 310,000 compounds, 1.3% hits. AID 588676;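 active = calcium-response B-score plate-corrected more than 3 library SD below zero, starting fluorescence within 5 deviations, no agonist response on first addition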;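 also: peak minus trough fluorescence over baseline after final BAM8-22 challenge near maximal dose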
# MrgX1 ag reconf = human MrgX1 agonism, re-confirmation screen; AID 602412; MrgX1-HEK293, Fluo-4 calcium fluorescence, FDSS; shares compounds with MrgX1 agonist; activation, % at 10 µM; 600 compounds, 78% hits;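 active = calcium signal rise, corrected for plate position, at least 3 library SD high, with starting brightness within 5 such deviations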; also: reference of the scale not given here
# HEK293 Ca flux = counter-screen for MrgX1 antagonists: effect in parental HEK293 cells. shares compounds with MrgX1 antagonist. Fluo-4 calcium fluorescence, FDSS. fluorescence ratio F(max-min)/F0 at 10 µM. 4,000 compounds, 2% hits. AID 624111;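 active = duplicate-averaged calcium fluorescence ratio at least three times the standard deviation of buffer wells, a nonspecific response in parental cells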
# HEK293 Ca counter = MrgX1 allosteric activator counter-screen hit in parental HEK293 cells; AID 624114; parental HEK293 calcium flux, Fluo-4 fluorescence ratio; active compounds read high; fluorescence ratio F(max-min)/F0 at 10 µM; shares compounds with MrgX1 antagonist; 4,000 compounds, 0.4% hits;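 active = calcium fluorescence ratio, averaged over duplicates, at least 3 SD of the buffer-well ratio, meaning a nonspecific response in receptor-free cells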;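 also: untransfected parental HEK293 lacking MrgX1 used as counterscreen for MrgX1 allosteric activators; fluorescence change taken during the second addition on a kinetic imager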
# HEK293 Ca cntr2 = counter-screen for MrgX1 activators: effect in parental HEK293 cells | 4,000 compounds, 8.7% hits | Fluo-4 calcium fluorescence (FDSS); active compounds read high | shares compounds with MrgX1 antagonist | fluorescence ratio F(max-min)/F0 at 10 µM;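 active = calcium fluorescence ratio at least three times the spread of buffer wells, meaning a non-specific response in parental cells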
# An asterisk follows results filed as active; i = inactive; nt = not tested or not shown.
SMILES,RGS4 inh,RGS4 pot,MrgX1 allo act,MrgX1 agonist,MrgX1 antagonist,MrgX1 ag reconf,HEK293 Ca flux,HEK293 Ca counter,HEK293 Ca cntr2
Cc1ccsc1CNCc1cc(Cl)ccc1O,nt,nt,i,i,i,nt,nt,nt,nt
COc1ccc(-c2noc(=O)n2Cc2ccccc2F)cc1,i,i,i,i,i,nt,nt,nt,nt
Cc1ccc(C)c(N/C(N)=N/c2nc(C)cc(C)n2)c1,i,i,i,59*,i,385%*,i,i,85*
O=C(Nc1nnc(-c2cccs2)o1)c1ccc(S(=O)(=O)N2CCOCC2)cc1,i,i,i,i,i,nt,nt,nt,nt
Cc1cc(Cn2nnc3ccccc32)c(O)c(C(C)(C)C)c1,i,i,i,i,i,nt,nt,nt,nt
Cc1cc(N)n2ncc(-c3ccc(F)cc3)c2n1,i,i,i,i,i,nt,nt,nt,nt
CCOc1ccccc1CN1CCNC(=O)C1CC(=O)NCc1ccccn1 (stereo unspecified),i,i,i,i,i,nt,nt,nt,nt
O=C(c1ccccc1)c1ccc(OCCn2cnc3ccccc3c2=O)cc1,i,i,i,i,i,nt,nt,nt,nt
COc1ccc(C(=O)NNC(=S)NC(=O)c2ccc(OC)cc2)cc1,i,i,i,81*,i,411%*,i,i,97*
COc1ccc(CCNc2cc(C)nc(N)n2)cc1OC,i,i,i,45*,i,242%*,i,i,i
Cc1[nH]nc2c1C(c1ccc(-c3ccc(Cl)cc3)o1)C(C#N)=C(N)O2 (stereo unspecified),i,i,i,34*,i,i,i,i,i
Fc1ccc(CCNC(=S)Nc2ccc(F)c(Cl)c2)cc1,i,i,i,30*,i,150%*,i,i,i
c1ccc(COc2ccc(OCCN3CCCC3)cc2)cc1,i,i,i,i,i,nt,nt,nt,nt
C#CCOCCOCCOCCNc1nc(N2CCN(C(=O)CCCCCCCCCCNC(=O)[C@@H](CCC(=O)O)n3cc(CCCCCN)nn3)CC2)nc(N2CCN(C(=O)CCCCCCCCCCNC(=O)[C@H]([C@@H](C)CC)n3cc(CCCCCN)nn3)CC2)n1,nt,nt,i,i,i,nt,nt,nt,nt
O=C(CCCC(=O)c1ccc(F)cc1)c1ccc(F)cc1,i,i,i,i,i,nt,nt,nt,nt
N#CC1(Nc2ccccc2)C(=O)Nc2ccccc21 (stereo unspecified),i,i,i,37*,i,137%*,i,i,i
CC1(C)Cc2c(c(-c3ccco3)nc3sc4c(NCC5CCCO5)ncnc4c23)CO1 (stereo unspecified),i,i,i,49*,i,208%*,i,i,45*
N=C1/C(=C\c2ccc(SCc3ccco3)o2)C(=O)N=C2SC=NN12,i,i,i,90*,i,267%*,i,i,47*
CC1CC2(CCCCC2)N2C(=O)C(=O)c3cccc1c32 (stereo unspecified),i,i,i,46*,i,196%*,i,i,i
Cc1ccc(-c2ccc(C3C(C#N)=C(N)Oc4n[nH]c(C)c43)o2)cc1 (stereo unspecified),i,i,i,37*,i,129%*,i,i,i
CCCCC(=O)NC(=S)NNC(=O)c1ccc(OC)cc1,i,i,i,98*,i,578%*,i,i,97*
NC(=S)Nc1cccc2cc3ccccc3cc12,i,i,i,i,i,nt,nt,nt,nt

# From PubChem BioAssay
